In ChEMBL document CHEMBL1255303, “In vitro and in vivo antifungal activities of T-2307, a novel arylamidine” (2008):
Converted amounts (≈) assume the structure as drawn. The source made the active and inactive calls. No cut-off for these calls is given here. Starred links: 1 amine or outer side, 2 acyl side, 3 side chain; linkers in the order of their positions; H or OH if unused. Positions of bridges follow the written chain, without caps; N, C: chain ends. Non-standard residues stand in square brackets, D forms with d. Residues, ends and D or L forms follow the SMILES beside them. *: point of attachment. hTyr(3S-OH,4S-OH,3'-OSO3H) = N[C@H](C(=O)O)[C@H](O)[C@@H](O)c1ccc(O)c(OS(=O)(=O)O)c1; Orn(4R-OH,5R-OH) = O=C([C@H](C[C@@H](O)[C@@H](O)N[*:3])N[*:1])[*:2]; Pro(3S-OH,4S-Me) = C[C@H]1CN[C@H](C(=O)O)[C@H]1O; X1 = CCCCCOc1ccc(-c2cc(-c3ccc(C(=O)*)cc3)no2)cc1; Gln(3R-OH) = NC(=O)C[C@@H](O)[C@H](N)C(=O)O; Hyp = O=C(O)[C@@H]1C[C@@H](O)CN1

Key:
[1] = tested on: Fusarium solani; test: Antifungal activity against Fusarium solani IFO 31093 after 48 hrs by broth microdilution method; format: functional; details: IFO 31093, 48 h
In short: (§1)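 CLSI M27-A2 (yeasts) / M38-A (moulds) broth microdilution in RPMI 1640 buffered to pH 7.0 with 0.165 M MOPS. Malassezia furfur got the same medium supplemented with glucose, bile salts, glycerol, glycerol monostearate and Tween 20. Final inoculum 0.65 × 10^3–2.5 × 10^3 CFU/ml for yeasts and 0.87 × 10^4–3.8 × 10^4 CFU/ml for filamentous fungi. Incubation at 35°C except M. racemosus and F. solani, which were held at 30°C.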

[2] = tested on: Trichophyton rubrum; test: Antifungal activity against Trichophyton rubrum NBRC 5467 after 72 hrs by broth microdilution method; format: functional; details: NBRC 5467, 72 h; in short: as §1
[3] = tested on: Cryptococcus neoformans; test: Antifungal activity against Cryptococcus neoformans ATCC 90112 infected ICR mouse after 9 days; format: functional; details: ATCC 90112, 216 h
In short: (§2)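 Male ICR mice, 4 weeks old and SPF, were made neutropenic with intraperitoneal cyclophosphamide. The schedule was 200 mg/kg on day −3 (day −4 for Cryptococcus) plus 100 mg/kg on day +1. Infection was by tail-vein injection of 0.2 ml suspension: C. albicans 3.0 × 10^4, C. neoformans 9.1 × 10^4, A. fumigatus conidia 8.4 × 10^4 CFU/mouse. Drugs were given subcutaneously once daily for 7 days from 2 h post-infection; controls received saline. Groups had 8–10 mice.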

[4] = tested on: Cryptococcus neoformans; test: Antifungal activity against Cryptococcus neoformans ATCC 90112 infected ICR mouse assessed as delay in mortality of mouse at 0.3 mg/kg after 9 days; format: functional, organism-based; parameters: dose 0.3 mg/kg; in short: as §2
[5] = tested on: Candida albicans; test: Antifungal activity against Candida albicans TIMM 1623 infected ICR mouse assessed as delay in mortality of mouse at 0.1 mg/kg after 6 days; format: functional, organism-based; parameters: dose 0.1 mg/kg; in short: as §2
[6] = tested on: Candida albicans; test: Antifungal activity against Candida albicans TIMM 1623 infected ICR mouse assessed as delay in mortality of mouse at 0.2 mg/kg after 6 days; format: functional, organism-based; parameters: dose 0.2 mg/kg; in short: as §2
[7] = tested on: Cryptococcus neoformans; test: Antifungal activity against Cryptococcus neoformans ATCC 90112 infected ICR mouse assessed as delay in mortality of mouse at 0.1 mg/kg after 9 days; format: functional, organism-based; parameters: dose 0.1 mg/kg; in short: as §2
[8] = tested on: Candida albicans; test: Antifungal activity against Candida albicans TIMM 1623 infected ICR mouse assessed as delay in mortality of mouse at 0.01 mg/kg after 6 days; format: functional, organism-based; parameters: dose 0.01 mg/kg; in short: as §2

With `C[C@@H]1[C@H](O)[C@@H](C)/C=C/C=C/C=C/C=C/C=C/C=C/C=C/[C@H](O[C@@H]2O[C@H](C)[C@@H](O)[C@H](N)[C@@H]2O)C[C@@H]2O[C@](O)(C[C@@H](O)C[C@@H](O)[C@H](O)CC[C@@H](O)C[C@@H](O)CC(=O)O[C@H]1C)C[C@H](O)[C@H]2C(=O)O` [AMPHOTERICIN B] as the molecule, how does the MFC [1] read?
The MFC was 2 µg/mL (≈ 2.16 µM).

And the MIC [1]?
The MIC was 2 µg/mL (≈ 2.16 µM).

What about the MFC [2] of the same molecule?
Its MFC is 1 µg/mL (≈ 1.08 µM).

What about the MIC [2] of the same molecule?
Its MIC is 1 µg/mL (≈ 1.08 µM).

What about the ED50 [3] of the same molecule?
Its ED50 is 0.199 mg/kg.

What about the Activity [4] of the same molecule?
The Activity was “Active”.

What about the Activity [5] of the same molecule?
The Activity was “Active”.

Which MFC [1] does the source give for `C[C@@H](c1ncncc1F)[C@](O)(Cn1cncn1)c1ccc(F)cc1F` [VORICONAZOLE] here?
The MFC was 8 µg/mL (≈ 22.9 µM).

What about the MIC [1] of the same molecule?
The MIC was 8 µg/mL (≈ 22.9 µM).

What about the MFC [2] of the same molecule?
Its MFC is > 64 µg/mL.

What about the MIC [2] of the same molecule?
The MIC was 0.0313 µg/mL (≈ 0.0896 µM).

Which results are given for `OC(Cn1cncn1)(Cn1cncn1)c1ccc(F)cc1F` [FLUCONAZOLE]?
MFC [1]: > 64 µg/mL; MIC [1]: > 64 µg/mL; MFC [2]: > 64 µg/mL; MIC [2]: 0.25 µg/mL (≈ 0.816 µM)

Which MFC [1] does the source give for `CCCCCOc1ccc(-c2cc(-c3ccc(C(=O)N[C@H]4C[C@@H](O)[C@@H](O)NC(=O)[C@@H]5[C@@H](O)[C@@H](C)CN5C(=O)[C@H]([C@H](O)CC(N)=O)NC(=O)[C@H]([C@H](O)[C@@H](O)c5ccc(O)c(OS(=O)(=O)O)c5)NC(=O)[C@@H]5C[C@@H](O)CN5C(=O)[C@H]([C@@H](C)O)NC4=O)cc3)no2)cc1` [MICAFUNGIN] (X1-[Orn(4R-OH,5R-OH)]T[Hyp][hTyr(3S-OH,4S-OH,3'-OSO3H)][Gln(3R-OH)][Pro(3S-OH,4S-Me)]; lactam 1-C) here?
Its MFC is > 64 µg/mL.

What about the MIC [1] of the same molecule?
The MIC was > 64 µg/mL.

And the MFC [2]?
Its MFC is > 64 µg/mL.

And the MIC [2]?
Its MIC is 0.0313 µg/mL (≈ 0.0246 µM).

What about the Activity [6] of the same molecule?
Its Activity is “Active”.

`N=C(N)c1ccc(OCCCC2CCN(CCCOc3ccc(C(=N)N)cc3)CC2)cc1` was tested. Which MFC [1] did it give?
Its MFC is > 64 µg/mL.

And the MIC [1]?
The MIC was 0.125 µg/mL (≈ 0.286 µM).

And the MFC [2]?
The MFC was > 64 µg/mL.

What about the MIC [2] of the same molecule?
The MIC was 2 µg/mL (≈ 4.57 µM).

And the ED50 [3]?
Its ED50 is 0.117 mg/kg.

What about the Activity [7] of the same molecule?
Its Activity is “Active”.

And the Activity [8]?
Its Activity is “Active”.
